Measured values of several laboratories.
Compare with care: the assays were run in different laboratories.
Target: Serine/threonine-protein kinase Sgk1 (SGK1, Homo sapiens, UniProt O00141)
Sequence (O00141 1-431, as in one of the studies): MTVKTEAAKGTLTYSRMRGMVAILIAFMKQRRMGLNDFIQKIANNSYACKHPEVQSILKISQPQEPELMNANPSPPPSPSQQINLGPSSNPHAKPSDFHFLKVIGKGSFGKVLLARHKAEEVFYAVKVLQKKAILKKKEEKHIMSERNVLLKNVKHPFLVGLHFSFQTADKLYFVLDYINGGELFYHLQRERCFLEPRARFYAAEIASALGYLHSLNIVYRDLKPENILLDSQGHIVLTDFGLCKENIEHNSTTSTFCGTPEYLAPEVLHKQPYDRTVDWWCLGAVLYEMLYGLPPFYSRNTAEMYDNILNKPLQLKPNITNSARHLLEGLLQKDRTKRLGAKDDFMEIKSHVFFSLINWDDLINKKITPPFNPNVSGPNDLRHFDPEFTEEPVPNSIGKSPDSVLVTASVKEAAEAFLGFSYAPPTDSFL

Compound	effect on	mode	technique	concentration	quantity	result
CCN(CC)c1ccc(C2=NNC(=O)CC2C)cc1[N+](=O)[O-] (centres unmarked)	enzyme activity	inhibitor		10 µM	remaining activity	100%
COc1cc2ncnc(Nc3ccc(Oc4ccccc4)cc3C)c2cc1OC	enzyme activity	inhibitor		1 µM	inhibition	8%
Cc1cc(NC(=O)c2cccc3cc(-c4cccc5[nH]nc(N)c45)ccc23)ccc1F	enzyme activity	inhibitor		0.1 µM	activity vs control	87%
Cc1sc(C(=O)NC2COC2)cc1-n1cc(NC(=O)Nc2c(F)cccc2Cl)cn1	enzyme activity	inhibitor		10 µM	remaining activity	115%
O=C1Nc2ccc(Cl)cc2C1=Cc1cc(Cl)c(O)c(Cl)c1	cell-free assay			0.5 µM	remaining signal	91.3%
CC/C(=N\NC(=O)NCc1cccc(O)c1)c1ccc(O)c(C)c1O	enzyme activity	inhibitor		0.1 µM	inhibition	75.4%
CSc1cccnc1N1CCN(Cc2nc3ccccc3[nH]2)CC1	cell-free assay		competition with immobilised ligand	1 µM	remaining binding	82%
COc1cc(Nc2cnc(C#N)c(O[C@H](C)CN(C)C)n2)ncc1-c1cnn(C)c1	enzyme activity	inhibitor	radiometric	1 µM	remaining activity	79%
CNCc1ccc(-c2cc(-c3nc(-c4ccc(S(=O)(=O)C(C)C)cc4)cnc3N)on2)cc1	enzyme activity	inhibitor		2 µM	inhibition	0%
CCN(CC)CCNC(=O)c1c(C)[nH]c(/C=C2\C(=O)Nc3ccc(F)cc32)c1C	enzyme activity	inhibitor		10 µM	inhibition	86%
CC[C@H](CO)Nc1nc(NCc2ccccc2)c2ncn(C(C)C)c2n1	cell-free assay			0.5 µM	remaining signal	120%
CCCOc1ccc(OC)c(F)c1C(=O)c1ccc(C(=O)N[C@@H]2CNC[C@H]2NC(=O)c2ccc3[nH]ncc3c2)cc1	enzyme activity	inhibitor		0.1 µM	remaining activity	64%
COc1cc(Cl)c(C(=O)N[C@@H](CN[C@H]2CC[C@@H](N)CC2)Cc2ccc(C#N)cc2)cc1-c1ccc(CN[C@H](C)c2ccc(C)cc2)o1	enzyme activity	inhibitor		1 µM	remaining activity	94%
CNC(=O)c1cc(Oc2ccc(NC(=O)Nc3ccc(Cl)c(C(F)(F)F)c3)cc2)ccn1	enzyme activity	inhibitor		0.3 µM	inhibition	-15%
Cn1c(=O)n(-c2ccc(C(C)(C)C#N)cc2)c2c3cc(-c4cnc5ccccc5c4)ccc3ncc21	enzyme activity	inhibitor		10 µM	remaining activity	98%
Nc1ncnc2occ(-c3ccc(NC(=O)Nc4cc(C(F)(F)F)ccc4F)cc3)c12	cell-free assay	inhibitor		20 µM	remaining signal	10%
O=[N+]([O-])c1cccc2[nH]c(CNc3nc(N4CCOCC4)nc4c3ncn4-c3ccsc3)nc12	binding		competition with immobilised ligand	10 µM	binding vs control	57%
CCCS(=O)(=O)Nc1ccc(F)c(C(=O)c2c[nH]c3ncc(-c4ccc(Cl)cc4)cc23)c1F	enzyme activity	inhibitor		1 µM	inhibition	< 10%

Compound	effect on	mode	technique	concentration	quantity	result
FC(F)(F)Oc1cccc(-c2cnc3ccc(-c4ccncc4)nn23)c1	enzyme activity	inhibitor	radiometric	5 µM	activity vs control	108%
O=C(Nc1ccc(Oc2ccc(F)cc2)cc1)N1CCc2ncccc2[C@H]1c1ccc(F)cc1	cell-free assay		competition with immobilised ligand	1 µM	remaining binding	95%
Cc1ccc(Nc2nccc(N(C)c3ccc4c(C)n(C)nc4c3)n2)cc1S(N)(=O)=O	enzyme activity	inhibitor		0.3 µM	inhibition	-14%
CCC(=N\O)/C(C)=C/c1ccc(F)cc1	cell-free assay		competition with immobilised ligand	1 µM	remaining binding	89%
CN(C)C1CCN(CC#Cc2nn(C3CCCC3)c3nc(NCc4ccccc4)ncc23)C1 (centres unmarked)	enzyme activity	inhibitor	FRET	10 µM	inhibition	20%
COc1cc(-c2cn(C3CCc4ccccc4N(CC(F)(F)F)C3=O)nn2)ccc1-n1ccc(C)n1 (centres unmarked)	cell-free assay		competition with immobilised ligand	1 µM	remaining binding	88%
c1nc2c(Nc3ccc4c(c3)OCCO4)nc(Nc3ccc4c(c3)OCCO4)nc2[nH]1	enzyme activity	inhibitor		10 µM	activity vs control	100%
CC(C)(C)c1nc2c(s1)c1nc(N)ncc1c1ccc(NS(=O)(=O)c3c(F)cccc3F)c(F)c12	enzyme activity	inhibitor	radiometric	1 µM	remaining activity	87%
CC(C)(O)[C@H]1CC[C@H](Nc2ccc3ncc(-c4cccc(C(F)(F)F)c4)n3n2)CC1	enzyme activity	inhibitor		1 µM	remaining activity	99.4%
CCOCCn1cc(C(=O)Nc2ccc(-n3nc(-c4cccnc4)cc3C(F)(F)F)cn2)ccc1=O	cell-free assay		competition with immobilised ligand	1 µM	remaining binding	83%
Nc1nc(NC2CCCCC2)sc1C(=O)c1ccccc1	enzyme activity	inhibitor		10 µM	remaining activity	81%
CO[C@@H](C)c1c(Nc2ccc([C@@H](N(C)C(=O)C3CCS(=O)(=O)CC3)C(F)(F)F)cc2)cnc2cc(Cl)nn12	cell-free assay		competition with immobilised ligand	1 µM	remaining binding	89%
O=C(Nc1cnn(-c2csc(C(=O)NC3COC3)c2)c1)Nc1ccccc1Cl	enzyme activity	inhibitor		5 µM	remaining activity	93.7%
C[C@@H]1CN(c2cc(-c3n[nH]c4ccc(OC5(C)CC5)cc34)ncn2)C[C@H](C)O1	cell-free assay		competition with immobilised ligand	0.1 µM	remaining binding	89%
Nc1ncnc2n[nH]c(Nc3ccc(F)cc3)c12	cell-free assay			0.5 µM	remaining signal	91.5%
O=C(O)[C@@H]1[C@@H](Cn2nnc3ccccc3c2=O)CC[C@H]1C(=O)c1ccc(OCCC2CCOCC2)cc1	cell-free assay		competition with immobilised ligand	1 µM	remaining binding	74%
Cc1cnc(NC2CCOCC2)nc1-n1cnc(C(=O)NC(CN)c2cc(F)cc(Cl)c2)c1 (centres unmarked)	enzyme activity	inhibitor	radiometric	1 µM	remaining activity	23%
